An excerpt weighted towards active compounds, which were near 3.5% of everything screened.
RGS4 inh: RGS4 inhibitors, primary screen, cell-based, HEK293 M3R inducible RGS4, calcium flux | Fluo-4 calcium flux; hits give high values; triggered by carbachol at its EC20 | B-score at 10 µM | 310,000 tested, 0.45% active;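 active means B-score, a plate-corrected calcium signal, over three deviations above library mean, with baseline fluorescence within five deviations of library mean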;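 further: RGS4 expression induced by doxycycline in cells with stable M3 receptor; B-score is computed from the integrated fluorescence ratio over baseline after carbachol; higher B-score means a larger calcium signal and so more RGS4 inhibition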
Target sequence (P49798 whole entry, looked up): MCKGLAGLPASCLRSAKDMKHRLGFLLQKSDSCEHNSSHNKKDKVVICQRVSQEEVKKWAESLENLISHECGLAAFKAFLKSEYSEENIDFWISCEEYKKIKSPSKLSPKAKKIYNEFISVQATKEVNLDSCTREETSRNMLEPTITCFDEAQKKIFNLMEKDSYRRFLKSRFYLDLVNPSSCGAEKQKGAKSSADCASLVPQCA
MrgX1 PAM: positive allosteric modulators of MrgX1, primary screen, HEK293 cells, Fluo-4 calcium flux; B-score at 10 µM; 310,000 tested, 0.63% active; FDSS; hits give high values; AID 588675, 2011;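 active means plate-corrected calcium response at least 3 library SD above typical, normal starting fluorescence, not activating the receptor alone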;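 further: compound read alongside a low EC10 to EC30 dose of BAM8-22 agonist; peak minus trough fluorescence over baseline measured at the second addition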
Target sequence (Q96LB2 whole entry, looked up): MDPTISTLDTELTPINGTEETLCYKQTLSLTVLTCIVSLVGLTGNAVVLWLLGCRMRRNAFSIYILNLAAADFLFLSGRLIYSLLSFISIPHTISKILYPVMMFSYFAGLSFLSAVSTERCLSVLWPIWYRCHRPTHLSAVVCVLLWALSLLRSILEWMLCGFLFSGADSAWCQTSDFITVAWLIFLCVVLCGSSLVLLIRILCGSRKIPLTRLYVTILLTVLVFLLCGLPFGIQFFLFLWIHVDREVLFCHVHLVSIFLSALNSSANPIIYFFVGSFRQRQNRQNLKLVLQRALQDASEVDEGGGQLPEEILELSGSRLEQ
MrgX1 antag: antagonists of human MrgX1 receptor, primary screen, HEK293 cells, Fluo-4 calcium flux. Mas-related G-protein coupled receptor member X1 (Homo sapiens), Q96LB2. BAM8-22 antagonism; hits give low values. B-score at 10 µM. 310,000 tested, 1.3% active. AID 588676, 2011;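 active means calcium-response B-score plate-corrected more than 3 library SD below zero, starting fluorescence within 5 deviations, no agonist response on first addition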;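 further: peak minus trough fluorescence over baseline after final BAM8-22 challenge near maximal dose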
RGS4 act: RGS4 potentiators or activators, primary screen, cell-based, HEK293 M3R inducible RGS4, calcium flux; carbachol calcium flux Fluo4; hits give low values; AID 463111, 2010; 310,000 tested, 0.92% active; B-score at 10 µM;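 active means B-score of the integrated calcium signal more than 4 SD below the library mean, with starting fluorescence not abnormally high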;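 further: negative B-score means reduced calcium response which marks RGS4 activation or potentiation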
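Assay system: Inducible-RGS4 HEK293 cells carrying M3 receptor | Schedule: Compound preincubation 20 min at room temperature before agonist | Signal: Kinetic calcium fluorescence imaging with Fluo4-AM dye, 2 µM | Read-out basis: B score from integrated fluorescence ratio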
MrgX1 agonist: agonists of human MrgX1 receptor, primary screen, HEK293 cells, Fluo-4 calcium flux; Mas-related G-protein coupled receptor member X1 (Homo sapiens), Q96LB2; Fluo-4 calcium fluorescence, agonist mode; hits give high values; B-score at 10 µM; 310,000 tested, 0.44% active; AID 588627, 2011;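 active means calcium response B-score plate-corrected fluorescence ratio at least 3 library SD, with starting fluorescence B-score inside 5 SD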
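Test system: HEK293 cells stably expressing human MrgX1 receptor; amount: 15,000 cells per well; doses: compound delivered in addition one of three; times: overnight plating before 1 h dye loading; detection: Fluo-4 NW calcium-flux fluorescence, kinetic read; read-out basis: B-scored fluorescence response ratio; controls: positive and negative controls per plate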
MrgX1 ant reconf: MrgX1 receptor antagonists, duplicate retest, confirmation, HEK293 cells, Fluo-4 calcium flux | shares compounds with MrgX1 antag | BAM8-22 calcium flux; hits give low values | remaining BAM8-22 calcium response % of control (hits give low values), % at 10 µM | 2,300 tested, 19% active;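 active means remaining agonist calcium response no higher than 100% minus 3 SD of agonist-only control wells, with starting fluorescence near control levels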;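 further: agonist BAM8-22 given at a near maximal EC90 to ECmax level; peak minus minimum fluorescence divided by baseline after agonist addition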
HEK293 Ca flux: nonspecific calcium signal in parental HEK293, confirmation, counter-screen for MrgX1 antagonist project, parental HEK293 cells, Fluo-4 calcium flux | Fluo-4 calcium fluorescence, FDSS | shares compounds with MrgX1 antag | 4,000 tested, 2% active | fluorescence ratio F(max-min)/F0 at 10 µM;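 active means duplicate-averaged calcium fluorescence ratio at least three times the standard deviation of buffer wells, a nonspecific response in parental cells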
HEK293 Ca counter: calcium response in parental HEK293 cells, primary screen, counter-screen for MrgX1 allosteric activator project, cell-based, Fluo-4 calcium flux, duplicate; Fluo-4 fluorescence ratio; hits give high values; fluorescence ratio F(max-min)/F0 at 10 µM; shares compounds with MrgX1 antag; 4,000 tested, 0.4% active; AID 624114, 2012;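 active means calcium fluorescence ratio, averaged over duplicates, at least 3 SD of the buffer-well ratio, meaning a nonspecific response in receptor-free cells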;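 further: untransfected parental HEK293 lacking MrgX1 used as counterscreen for MrgX1 allosteric activators; fluorescence change taken during the second addition on a kinetic imager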
HEK293 Ca cntr2: calcium response in parental HEK293 cells, primary screen, counter-screen for MrgX1 agonist project, cell-based, Fluo-4 calcium flux, duplicate, agonist mode; AID 624115, 2012; 4,000 tested, 8.7% active; fluorescence ratio F(max-min)/F0 at 10 µM; shares compounds with MrgX1 antag; Fluo-4 calcium fluorescence (FDSS); hits give high values;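 active means calcium fluorescence ratio at least three times the spread of buffer wells, meaning a non-specific response in parental cells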
Numbers without * were called inactive; i = inactive; . = not tested or not shown; ! = a repeat was not active.

SMILES	RGS4 inh	MrgX1 PAM	MrgX1 antag	RGS4 act	MrgX1 agonist	MrgX1 ant reconf	HEK293 Ca flux	HEK293 Ca counter	HEK293 Ca cntr2
COc1cccc(CC(NC(C)=O)C(=O)NC2CCN(S(=O)(=O)c3ccc(NC(C)=O)cc3)CC2)c1OC (configuration not stated)	i	i	i	i	i	.	.	.	.
COc1ccc(-c2cn(CCO)nc2-c2ccc(OC)cc2)cc1	i	i	i	i	i	.	.	.	.
O=C(C1CCN(S(=O)(=O)c2ccccc2)CC1)N1CCCCCC1	i	i	i	i	i	.	.	.	.
CC1c2[nH]c3ccccc3c2CCN1C(=O)Nc1ccccc1 (configuration not stated)	i	i	-7.5*	i	i	i	i	i	i
Cc1c(C(=O)N2CCN(Cc3ccc4c(c3)OCO4)CC2)sc2ncnc(N3CCN(c4ccccc4)CC3)c12	i	i	-10*	i	i	60%*	i	i	i
Cc1ccc(-n2[nH]c(C)c(C=Nc3ccc(S(=O)(=O)Nc4nccs4)cc3)c2=O)cc1	i	i	i	i	i	.	.	.	.
COCCN(C(=O)C1CC1)c1nnc(-c2cccc(C)c2)s1	i	i	-5.4*	i	i	i	i	i	i
CCN1CCN(CC(=O)N2c3ccccc3Sc3ccccc32)CC1	i	i	-5.1*	i	i	i	i	i	i
CCOc1cc(CNn2cnnc2SCC(=O)NC(C)(C)C)ccc1OCC(=O)NC(C)(C)C	i	i	i	i	i	.	.	.	.
NC1=NC[C@@H](Cc2ccc(O)cc2)N1CCc1cccc2ccccc12	i	i	i	i	i	.	.	.	.
Cc1cc(OC(=O)c2ccccc2[N+](=O)[O-])c([N+](=O)[O-])c(=O)[nH]1	i	i	i	i	i	.	.	.	.
Cc1ccc(CN2C(=O)N/C(=C\c3ccc(N4CCOCC4)cc3)C2=O)cc1	i	i	i	i	i	.	.	.	.
O=C(c1cc(-c2ccc(Cl)cc2Cl)on1)N1CCCCCC1	i	i	-5.3*	i	i	i	i	i	i
O=C(c1ccc(Cl)c(S(=O)(=O)N2CCCCCC2)c1)N1CCN(c2ccccc2O)CC1	i	i	-4.8*	i	i	80%*	i	i	i
COc1ccc(-c2c(-c3ccc(O)cc3O)n[nH]c2C)cc1OC	i	i	i	i	i	.	.	.	.
O=[n+]1cc(-c2ccc(Cl)cc2)n([O-])c2c1CCC2	i	i	i	i	i	.	.	.	.
O=C(CSc1nnc(NC(=O)c2c(F)cccc2F)s1)Nc1ccc(F)cc1	i	i	-6.2*	i	i	i	i	i	i
COc1ccc2c(=O)c(N3C(=O)c4ccccc4C3=O)c(C)oc2c1	i	i	-5.2*	i	i	i	i	i	i
CC(=O)Nc1ccc(NC(=O)CCc2nc3sc4c(c3c(=O)[nH]2)CCCC4)cc1	i	i	-4.6*	i	i	i	i	i	i
CCCn1c(N)c(NCCN2CCOCC2)c(=O)[nH]c1=O	i	i	-5.9*	i	i	i	i	i	i
Cc1cccc(NC(=S)NC(C)CCc2ccccc2)c1 (configuration not stated)	i	i	-7.8*	i	i	i	i	i	i
CCCCCCCCCCS(=O)(=O)N/N=C/c1ccc(O)cc1	i	i	i	i	i	.	.	.	.
Cc1nc2ccc(Cl)cc2c(-c2ccccc2Cl)c1CC(=O)O	i	i	i	i	i	.	.	.	.
CC(C)(C)C(=O)CSc1ncnc2sc3c(c12)CCC3	i	i	-9.7*	i	i	i	i	i	i
COc1ccc(SCCc2nnc(-c3ccccc3)o2)cc1	i	i	-7.8*	i	i	i	i	i	i
SMILES	RGS4 inh	MrgX1 PAM	MrgX1 antag	RGS4 act	MrgX1 agonist	MrgX1 ant reconf	HEK293 Ca flux	HEK293 Ca counter	HEK293 Ca cntr2
COc1ccc(C(Nc2ccc(S(=O)(=O)NCC3CCCO3)cc2)C(=O)NC(C)(C)C)cc1OC (configuration not stated)	i	i	i	i	i	.	.	.	.
O=C(CNC1CCCCCC1)Nc1ccc(N2CCCC2)cc1	i	i	i	i	i	.	.	.	.
CCCOC(=O)c1c(NC(=O)/C=C/c2cnn(C)c2C)sc(C(=O)OC)c1C	i	i	i	i	i	.	.	.	.
Cc1ccc(S(=O)(=O)CCC(=O)NCCc2ccc(Cl)cc2)cc1	i	i	i	i	i	.	.	.	.
Cc1ccccc1OCC(O)Cn1c(=N)n(CCN2CCOCC2)c2ccccc21 (configuration not stated)	i	i	-8.5*!	i	i	i	i	i	i
O=C(Nc1cccc(Cl)c1)C1CCCCC1	.	i	-5.4*	.	i	i	i	i	i
CC12CCC(C/C1=N/NC(=O)COc1ccccc1Cl)C2(C)C (configuration not stated)	i	i	i	i	i	.	.	.	.
COc1ccc(CNC(=O)CSc2nnnn2-c2ccccc2)cc1	i	i	-9.9*	i	i	i	i	i	i
CCCN(Cc1nnc(-c2ccccc2Cl)o1)C(=O)c1cccc(S(=O)(=O)N2CCOCC2)c1	i	i	i	i	i	.	.	.	.
CCCc1nnc(-c2ccc(OC)cc2)o1	i	i	-6*	i	i	i	i	i	i
O=c1cc(/N=C/c2coc3cc(Br)ccc3c2=O)[nH]c(=S)[nH]1	i	i	i	i	i	.	.	.	.

Screens from PubChem BioAssay.
